Reference: ChEMBL document CHEMBL4808215, “Discovery of Selective Small-Molecule Inhibitors for the ENL YEATS Domain” (J Med Chem, 2021)
Calls of active or inactive are those of the source. No cut-off for these calls is given here.

How the values were obtained:
[1] = target: T1, YEATS domain-containing protein 4 (Homo sapiens, UniProt O95619); test: Inhibition of human His-GAS41 YEATS domain and biotinylated H3K27ac peptide interaction at 20 uM by AlphaScreen assay
[2] = target: T2, Protein AF-9 (Homo sapiens) (UniProt P42568); test: Inhibition of human His-AF9 YEATS domain and biotinylated H3K9ac peptide interaction at 20 uM by AlphaScreen assay
T2 sequence (whole entry): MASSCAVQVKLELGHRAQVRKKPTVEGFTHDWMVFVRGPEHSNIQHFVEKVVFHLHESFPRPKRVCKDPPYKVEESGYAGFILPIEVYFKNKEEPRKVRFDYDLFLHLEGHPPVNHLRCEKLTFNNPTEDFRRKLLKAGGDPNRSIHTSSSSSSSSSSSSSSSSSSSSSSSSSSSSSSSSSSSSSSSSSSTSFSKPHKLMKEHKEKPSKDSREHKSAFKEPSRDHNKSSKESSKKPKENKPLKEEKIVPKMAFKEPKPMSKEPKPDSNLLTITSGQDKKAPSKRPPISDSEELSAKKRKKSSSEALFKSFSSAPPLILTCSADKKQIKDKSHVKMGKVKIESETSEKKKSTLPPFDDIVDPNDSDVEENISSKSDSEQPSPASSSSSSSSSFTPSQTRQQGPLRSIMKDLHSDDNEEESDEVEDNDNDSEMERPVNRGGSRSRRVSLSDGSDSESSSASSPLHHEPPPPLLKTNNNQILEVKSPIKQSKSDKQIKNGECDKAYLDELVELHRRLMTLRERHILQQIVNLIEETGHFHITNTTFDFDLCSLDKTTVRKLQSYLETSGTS

[3] = target: T1, YEATS domain-containing protein 4; test: Inhibition of human His-GAS41 YEATS domain and biotinylated H3K27ac peptide interaction by AlphaScreen assay
Summary of the method: (§1)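 His-tagged YEATS domains were expressed in E. coli Rosetta-2 (DE3) pLysS and purified on Ni-NTA. Partners were biotinylated peptide on streptavidin donor and Ni2+-chelate acceptor beads: AF9 30 nM with H3K9ac, GAS41 100 nM with H3K27ac, YEATS2 100 nM with H3K27cr. Peptides at 30 nM, buffer 50 mM HEPES pH 7.4, 100 mM NaCl, 0.1% BSA, 0.05% CHAPS. Thirteen-point 3-fold series from 54 μM to 0.1 nM, 4–6 replicates, signal normalised to no-compound control, four-parameter fit.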

Protein AF-9 = target: T3, Protein AF-9 (Homo sapiens, UniProt P42568); test: Inhibition of human His-AF9 YEATS domain and biotinylated H3K9ac peptide interaction by AlphaScreen assay
T3 sequence (P42568 whole entry): T2 sequence (whole entry)

[4] = target: T4, YEATS domain-containing protein 2 (Homo sapiens) (UniProt Q9ULM3); test: Inhibition of human His-YEATS2 YEATS domain and biotinylated […] peptide interaction at 20 uM by AlphaScreen assay
T4 sequence (whole entry): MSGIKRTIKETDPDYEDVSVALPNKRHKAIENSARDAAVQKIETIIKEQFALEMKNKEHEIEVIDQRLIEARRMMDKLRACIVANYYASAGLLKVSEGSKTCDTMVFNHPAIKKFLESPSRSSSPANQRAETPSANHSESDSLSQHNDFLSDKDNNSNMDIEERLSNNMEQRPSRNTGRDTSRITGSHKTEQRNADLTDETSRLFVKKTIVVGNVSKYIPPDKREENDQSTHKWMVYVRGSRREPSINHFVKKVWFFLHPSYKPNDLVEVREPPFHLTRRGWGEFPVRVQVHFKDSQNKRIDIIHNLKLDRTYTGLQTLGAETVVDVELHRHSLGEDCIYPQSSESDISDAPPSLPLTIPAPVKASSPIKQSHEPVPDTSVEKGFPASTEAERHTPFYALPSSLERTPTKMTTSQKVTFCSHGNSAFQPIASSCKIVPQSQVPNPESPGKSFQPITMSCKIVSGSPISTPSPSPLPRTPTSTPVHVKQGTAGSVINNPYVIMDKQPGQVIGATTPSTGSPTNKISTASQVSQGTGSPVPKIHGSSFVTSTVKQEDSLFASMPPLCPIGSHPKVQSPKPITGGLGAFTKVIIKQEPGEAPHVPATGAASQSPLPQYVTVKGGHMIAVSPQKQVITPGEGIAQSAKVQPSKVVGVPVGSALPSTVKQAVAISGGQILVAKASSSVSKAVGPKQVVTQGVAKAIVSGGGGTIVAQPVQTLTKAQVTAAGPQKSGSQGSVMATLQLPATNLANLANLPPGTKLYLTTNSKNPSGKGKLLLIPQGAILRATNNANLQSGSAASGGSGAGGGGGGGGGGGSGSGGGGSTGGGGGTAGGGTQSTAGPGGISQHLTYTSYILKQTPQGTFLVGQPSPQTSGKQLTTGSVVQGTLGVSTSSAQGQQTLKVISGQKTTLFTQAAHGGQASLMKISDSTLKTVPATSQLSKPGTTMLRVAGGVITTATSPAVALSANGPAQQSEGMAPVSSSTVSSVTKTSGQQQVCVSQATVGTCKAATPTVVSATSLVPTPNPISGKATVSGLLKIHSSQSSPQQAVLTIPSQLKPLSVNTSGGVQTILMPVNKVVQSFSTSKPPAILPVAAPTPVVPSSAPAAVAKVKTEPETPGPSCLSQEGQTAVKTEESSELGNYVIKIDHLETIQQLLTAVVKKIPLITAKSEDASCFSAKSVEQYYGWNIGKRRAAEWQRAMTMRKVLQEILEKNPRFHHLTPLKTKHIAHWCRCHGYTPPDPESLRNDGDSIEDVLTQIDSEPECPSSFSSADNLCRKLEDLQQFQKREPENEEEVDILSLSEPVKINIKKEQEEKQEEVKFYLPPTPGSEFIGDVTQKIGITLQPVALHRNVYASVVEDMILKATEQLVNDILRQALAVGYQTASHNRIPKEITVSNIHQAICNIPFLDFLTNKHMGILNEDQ

[5] = target: T5, YEATS domain-containing protein 2 (Homo sapiens, UniProt Q9ULM3); test: Inhibition of human His-YEATS2 YEATS domain and biotinylated […] peptide interaction by AlphaScreen assay; summary of the method: as §1
T5 sequence (Q9ULM3 whole entry): T4 sequence (whole entry)

Protein ENL = target: T6, Protein ENL (Homo sapiens, UniProt Q03111); test: Inhibition of human His-ENL YEATS domain and biotinylated H3K9ac peptide interaction by AlphaScreen assay
T6 sequence (Q03111 whole entry): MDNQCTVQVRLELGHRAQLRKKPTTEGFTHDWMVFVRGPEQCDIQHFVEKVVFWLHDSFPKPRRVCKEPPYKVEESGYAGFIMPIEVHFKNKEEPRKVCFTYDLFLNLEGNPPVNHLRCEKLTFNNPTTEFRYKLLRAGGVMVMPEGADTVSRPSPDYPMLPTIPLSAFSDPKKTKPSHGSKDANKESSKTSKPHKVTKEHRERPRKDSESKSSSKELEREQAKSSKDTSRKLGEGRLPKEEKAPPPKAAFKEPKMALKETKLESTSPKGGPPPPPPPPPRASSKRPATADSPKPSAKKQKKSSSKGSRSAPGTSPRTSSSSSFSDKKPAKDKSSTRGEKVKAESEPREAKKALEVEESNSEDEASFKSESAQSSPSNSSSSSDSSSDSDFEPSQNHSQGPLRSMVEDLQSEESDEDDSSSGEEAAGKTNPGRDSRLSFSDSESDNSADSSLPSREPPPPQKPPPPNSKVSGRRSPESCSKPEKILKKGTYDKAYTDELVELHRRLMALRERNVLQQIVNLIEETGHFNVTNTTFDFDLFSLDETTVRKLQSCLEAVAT

[6] = target: T2, Protein AF-9 (Homo sapiens); test: Stabilization of AF9 in human HeLa cells assessed as inhibition of high temperature-induced AF9 protein degradation at 20 uM incubated for 5 hrs by cellular thermal shift assay; format: cell-based
Summary of the method: (§2)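 Cells (MOLM13, MV4;11 or HeLa) were treated with 20 μM compound or DMSO for 5 h, washed with PBS and resuspended in PBS with protease inhibitors, about 3 million cells per aliquot. Aliquots were heated 3 min at the indicated temperatures, then held 2 min at room temperature. Lysis was by NP40/glycerol/DTT buffer and three freeze-thaw cycles, followed by a 13,000 rpm spin at 4 °C. Soluble ENL, GAS41 or AF9 in supernatants was measured by western blot with β-actin loading control.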

[7] = target: T7, Protein ENL (Homo sapiens) (UniProt Q03111); test: Stabilization of ENL in human MV4-11 cells assessed as inhibition of high temperature-induced ENL protein degradation at 20 uM incubated for 5 hrs by cellular thermal shift assay; format: cell-based; summary of the method: as §2
T7 sequence (whole entry): T6 sequence (Q03111 whole entry)

U2OS = test: Growth inhibition of ENL-independent human U2OS cells at 50 uM incubated for 3 days by CellTiter-Glo luminescent cell viability assay relative to control; format: functional, cell-based; settings: time 3.0 day
Summary of the method: (§3)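 MOLM13 and MV4;11 were grown in RPMI-1640 + 10% FBS, U2OS in DMEM + 10% FBS. Treatment with DMSO or compound for 3 days. Viability read by CellTiter-Glo luminescence and expressed as % of DMSO-treated cells. Mean ± SEM, n = 3.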

MV4-11 = test: Growth inhibition of human MV4-11 cells at 2.5 to 50 uM incubated for 3 days by CellTiter-Glo luminescent cell viability assay relative to control; format: functional, cell-based; settings: dose 2.5-50 µM, time 3.0 day; summary of the method: as §3
MOLM-13 [8] = test: Growth inhibition of human MOLM13 cells at 10 uM incubated for 3 days by CellTiter-Glo luminescent cell viability assay relative to control; format: functional; settings: MOLM-13, 72 h, time 3 day, read-out: GI; summary of the method: as §3
[9] = target: YEATS domain-containing protein 4 (GAS41) (Homo sapiens) (UniProt O95619); test: Stabilization of GAS41 in human MV4-11 cells assessed as inhibition of high temperature-induced GAS41 protein degradation at 20 uM incubated for 5 hrs by cellular thermal shift assay
[10] = target: T7, Protein ENL (Homo sapiens); test: Inhibition of human His-ENL YEATS domain and biotinylated H3K9ac peptide interaction at 5 uM by AlphaScreen assay
[11] = target: T7, Protein ENL (Homo sapiens); test: Stabilization of ENL in human MOLM13 cells assessed as inhibition of high temperature-induced ENL protein degradation at 20 uM incubated for 5 hrs by cellular thermal shift assay; format: cell-based; settings: MOLM-13; summary of the method: as §2
MOLM-13 [12] = test: Growth inhibition of human MOLM13 cells incubated for 6 days in presence of JQ1 by CellTiter-Glo luminescent cell viability assay; settings: MOLM-13, 144 h
MOLM-13 [13] = test: Growth inhibition of human MOLM13 cells at 5 uM incubated for 3 days by CellTiter-Glo luminescent cell viability assay relative to control; format: functional; settings: MOLM-13, 72 h, time 3 day, read-out: GI; summary of the method: as §3
[14] = target: YEATS domain-containing protein 4 (GAS41) (Homo sapiens) (UniProt O95619); test: Stabilization of GAS41 in human MOLM13 cells assessed as inhibition of high temperature-induced GAS41 protein degradation at 20 uM incubated for 5 hrs by cellular thermal shift assay; settings: MOLM-13
MOLM-13 [15] = test: Growth inhibition of human MOLM-13 cells incubated for 6 days by CellTiter-Glo luminescent cell viability assay; settings: MOLM-13, 144 h
[16] = target: T7, Protein ENL (Homo sapiens); test: Stabilization of ENL in human HeLa cells assessed as inhibition of high temperature-induced ENL protein degradation at 20 uM incubated for 5 hrs by cellular thermal shift assay; format: cell-based; summary of the method: as §2

T1 sequence (O95619 whole entry, the tested form may be a part): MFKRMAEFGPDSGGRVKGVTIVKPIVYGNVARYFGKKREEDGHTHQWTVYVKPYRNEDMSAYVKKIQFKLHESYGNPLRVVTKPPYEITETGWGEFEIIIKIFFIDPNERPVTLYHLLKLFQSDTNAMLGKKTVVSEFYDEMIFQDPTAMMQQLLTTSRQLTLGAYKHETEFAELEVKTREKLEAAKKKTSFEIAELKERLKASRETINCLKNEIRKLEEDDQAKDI
Chain of YEATS domain-containing protein 4 (GAS41) (Homo sapiens) (O95619 whole entry, looked up, the tested form may be a part): as the sequence (O95619 whole entry, the tested form may be a part) above

## O=C(NCc1ccc(CNc2ncc(F)cn2)cc1)c1ccc2nncn2c1
[1]
  inhibition: Active
[2]
  inhibition: Active
[3]
  IC50: > 54000 nM
Protein AF-9
  IC50: 729 nM
[4]
  inhibition: Active
[5]
  IC50: > 54000 nM

## O=C(NCc1cccc(CN2CCC2)c1)c1ccc2nncn2c1
Protein ENL
  IC50: 202 nM

## CC1CCN1Cc1ccc(CNC(=O)c2ccc3nncn3c2)cc1 (stereo not drawn)
Protein ENL
  IC50: 185 nM

## O=C(NCc1ccc(CN2CCCCC2)cc1)c1ccc2nncn2c1
Protein ENL
  IC50: 636 nM

## O=C(NCc1ccc(CNc2nc(F)ccc2F)cc1)c1ccc2nncn2c1
Protein ENL
  IC50: > 2000 nM

## CC(NC(=O)c1ccc2nncn2c1)c1ccc(CN2CCC2)cc1 (stereo not drawn)
Protein ENL
  IC50: > 1000 nM

## CN(C)Cc1ccc(CNC(=O)c2ccc3nncn3c2)cc1
[6]
  Activity: inactive
[7]
  Activity: Active
U2OS
  growth inhibition (GI): inactive
[1]
  inhibition: Active
[2]
  inhibition: Active
[3]
  IC50: > 54000 nM
MV4-11
  growth inhibition (GI): Active
Protein AF-9
  IC50: 4930 nM
Protein ENL
  IC50: 621 nM
MOLM-13 [8]
  inhibition of growth at 10 µM: 80%
[9]
  Activity: inactive
[10]
  inhibition: Active
[11]
  Activity: Active
MOLM-13 [12]
  GI50: 1340 nM
[4]
  inhibition: Active
MOLM-13 [13]
  inhibition of growth at 5 µM: 40%
[5]
  IC50: > 54000 nM
[14]
  Activity: inactive
MOLM-13 [15]
  GI50: 3640 nM
[16]
  Activity: Active

## Cc1cc2ncc(C(=O)NCc3ccc(CN4CCC4)cc3)cn2n1
Protein ENL
  IC50: > 5000 nM

## O=C(NCc1ccc(CN2CCC2)cc1)c1ccn2cnnc2c1
Protein ENL
  IC50: > 5000 nM
